According to ChEMBL document CHEMBL2169769, “Synthesis and biological characterization of protease-activated prodrugs of doxazolidine” (J Med Chem, 2012):
Calls of active or inactive are those of the source. No cut-off for these calls is given here.

Tests used:
[1] = test system: MCF7; test: Cytotoxicity against human MCF7 cells incubated for 3 hrs measured after 3 to 4 hrs in presence of plasmin; assay type: functional, cell-based
[2] = test system: MIA PaCa-2; test: Cytotoxicity against human MIAPaCa2 cells incubated for 3 hrs measured after 3 to 4 hrs in presence of plasmin; assay type: functional, cell-based
[3] = Prodrug conversion assessed as release of human plasmin induced active dozax at 50 uM pH 7.4 in PBS by RP-HPLC; assay type: ADME; settings: buffer, pH 7.4, 50 µM
Summary of the method: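 50 µM prodrug with 1.2 µg/mL human plasmin in PBS pH 7.4 at 37 °C. Samples taken over time, ethanol-quenched, analysed by RP-HPLC at 480 nm for prodrug and dox; repeated runs fit to single-exponential association model.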

[4] = test system: MCF7; test: Cytotoxicity against human MCF7 cells incubated for 3 hrs measured after 3 to 4 hrs in absence of plasmin; assay type: functional, cell-based
[5] = test system: MIA PaCa-2; test: Cytotoxicity against human MIAPaCa2 cells incubated for 3 hrs measured after 3 to 4 hrs in absence of plasmin; assay type: functional, cell-based
[6] = Prodrug conversion assessed as release of active dozax in absence of plasmin at 50 uM pH 7.4 in PBS by RP-HPLC; assay type: ADME; settings: buffer, pH 7.4, 50 µM
Summary of the method: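 Enzyme-free control: 50 µM prodrug in PBS at 37 °C over 24 h, RP-HPLC monitoring dox at 480 nm.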

[7] = test system: COc1cccc2c1C(=O)c1c(O)c3c(c(O)c1C2=O)C[C@@](O)(C(=O)CO)C[C@@H]3O[C@H]1C[C@H]2[C@H](OCN2C(=O)OCc2ccc(NC(=O)[C@H](CCCCN)NC(=O)[C@H](Cc3ccccc3)NC(=O)[C@@H](C)NC(=O)CNC(C)=O)cc2)[C@H](C)O1; test: Activity of human cathepsin B assessed as enzyme catalytic turnover for compound hydrolysis at 50 uM at pH 6.5 in PBS buffer containing 10 mM N-acetylcysteine by RP-HPLC
Summary of the method: (§1)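 Michaelis-Menten kinetics, substrate 10–400 µM at 37 °C. Plasmin: 0.2 U, PBS pH 7.4, 4 min. Cathepsin B: 0.08 U, PBS-NAC pH 6.5, 20 min. Quenched with equal volume ethanol, −20 °C ≥2 h, centrifuged, supernatant RP-HPLC at 480 nm. Rates (µM/min) fit by non-linear least squares; triplicates.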

[8] = test system: COc1cccc2c1C(=O)c1c(O)c3c(c(O)c1C2=O)C[C@@](O)(C(=O)CO)C[C@@H]3O[C@H]1C[C@H]2[C@H](OCN2C(=O)OCc2ccc(NC(=O)[C@H](CCCCN)NC(=O)[C@H](Cc3ccccc3)NC(=O)[C@@H](C)NC(=O)CNC(C)=O)cc2)[C@H](C)O1; test: Activity of human cathepsin B assessed as compound hydrolysis at 50 uM at pH 6.5 in PBS buffer containing 10 mM N-acetylcysteine by RP-HPLC; summary of the method: as §1
[9] = substrate: COc1cccc2c1C(=O)c1c(O)c3c(c(O)c1C2=O)C[C@@](O)(C(=O)CO)C[C@@H]3O[C@H]1C[C@H]2[C@H](OCN2C(=O)OCc2ccc(NC(=O)[C@H](CCCCN)NC(=O)[C@H](Cc3ccccc3)NC(=O)[C@@H](C)NC(=O)CNC(C)=O)cc2)[C@H](C)O1; test: Activity of human plasmin assessed as compound hydrolysis at 50 uM at pH 7.4 in PBS buffer by RP-HPLC; summary of the method: as §1
[10] = substrate: COc1cccc2c1C(=O)c1c(O)c3c(c(O)c1C2=O)C[C@@](O)(C(=O)CO)C[C@@H]3O[C@H]1C[C@H]2[C@H](OCN2C(=O)OCc2ccc(NC(=O)[C@H](CCCCN)NC(=O)[C@H](Cc3ccccc3)NC(=O)[C@@H](C)NC(=O)CNC(C)=O)cc2)[C@H](C)O1; test: Activity of human plasmin assessed as enzyme catalytic turnover for compound hydrolysis at 50 uM at pH 7.4 in PBS buffer by RP-HPLC; summary of the method: as §1

COc1cccc2c1C(=O)c1c(O)c3c(c(O)c1C2=O)C[C@@](O)(C(=O)CO)C[C@@H]3O[C@H]1C[C@H]2[C@H](OCN2C(=O)OCc2ccc(NC(=O)[C@H](CCCCN)NC(=O)[C@H](Cc3ccccc3)NC(=O)[C@@H](C)N)cc2)[C@H](C)O1.O=P(O)(O)O
Activity [1]: Active
Activity [2]: Active
Drug metabolism [3]: Active
pIC50 [4]: Active
pIC50 [5]: Active
Stability [6]: Stable

Cathepsin B (Homo sapiens) (from UniProt P07858)
kcat [7]: 0.49 s⁻¹
Km [8]: 108 µM
Vmax [8]: 1.32 µM/min

COc1cccc2c1C(=O)c1c(O)c3c(c(O)c1C2=O)C[C@@](O)(C(=O)CO)C[C@@H]3O[C@H]1C[C@H](NC(=O)OCc2ccc(NC(=O)[C@H](CCCCN)NC(=O)[C@H](Cc3ccccc3)NC(=O)[C@@H](C)N)cc2)[C@H](O)[C@H](C)O1
IC50 [4]: < 1000 nM
pIC50 [5]: inactive

B1: Plasminogen (Homo sapiens), P00747 (protein)
chain: MEHKEVVLLLLLFLKSGQGEPLDDYVNTQGASLFSVTKKQLGAGSIEECAAKCEEDEEFTCRAFQYHSKEQQCVIMAENRKSSIIIRMRDVVLFEKKVYLSECKTGNGKNYRGTMSKTKNGITCQKWSSTSPHRPRFSPATHPSEGLEENYCRNPDNDPQGPWCYTTDPEKRYDYCDILECEEECMHCSGENYDGKISKTMSGLECQAWDSQSPHAHGYIPSKFPNKNLKKNYCRNPDRELRPWCFTTDPNKRWELCDIPRCTTPPPSSGPTYQCLKGTGENYRGNVAVTVSGHTCQHWSAQTPHTHNRTPENFPCKNLDENYCRNPDGKRAPWCHTTNSQVRWEYCKIPSCDSSPVSTEQLAPTAPPELTPVVQDCYHGDGQSYRGTSSTTTTGKKCQSWSSMTPHRHQKTPENYPNAGLTMNYCRNPDADKGPWCFTTDPSVRWEYCNLKKCSGTEASVVAPPPVVLLPDVETPSEEDCMFGNGKGYRGKRATTVTGTPCQDWAAQEPHRHSIFTPETNPRAGLEKNYCRNPDGDVGGPWCYTTNPRKLYDYCDVPQCAAPSFDCGKPQVEPKKCPGRVVGGCVAHPHSWPWQVSLRTRFGMHFCGGTLISPEWVLTAAHCLEKSPRPSSYKVILGAHQEVNLEPHVQEIEVSRLFLEPTRKDIALLKLSSPAVITDKVIPACLPSPNYVVADRTECFITGWGETQGTFGAGLLKEAQLPVIENKVCNRYEFLNGRVQSTELCAGHLAGGTDSCQGDSGGPLVCFEKDKYILQGVTSWGLGCARPNKPGVYVRVSRFVTWIEGVMRNN
Km [9]: 171 µM
Vmax [9]: 3.76 µM/min
kcat [10]: 2.45 s⁻¹
